Screening data deposited in PubChem by several laboratories.
ALR inh: blocks human ALR sulfhydryl oxidase activity; purified ALR, DTT oxidation, H2O2 HRP-luminol luminescence; 290,000 compounds, 3.8% hits; inhibition, % (concentration not given with the values); P55789; AID 485317;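 active means mean replicate inhibition above about 79%, with every replicate also reaching it, limit read from the data; inconclusive means only one of the two criteria met; inactive means mean below limit and not every replicate reaching it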
Target sequence (P55789 whole entry, looked up): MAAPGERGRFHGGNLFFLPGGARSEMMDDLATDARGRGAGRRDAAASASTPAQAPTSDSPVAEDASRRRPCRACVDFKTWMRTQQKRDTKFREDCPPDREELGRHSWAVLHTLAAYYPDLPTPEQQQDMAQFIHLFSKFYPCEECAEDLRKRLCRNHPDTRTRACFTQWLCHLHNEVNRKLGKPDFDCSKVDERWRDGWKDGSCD
AI-2 QS modul: modulates the Vibrio harveyi AI-2 quorum sensing system; activity change, % at 7.5 µM; Vibrio harveyi JMH597 AI-2 luminescence/OD600 ratio, 9 h; active compounds read low; strain lacks LuxN and CqsS sensors; 0 = neutral-control median; 300,000 compounds, 0.4% hits; AID 2094; in the data active means activity change below about -75%, passing the limit was not always enough; inconclusive means no clear call, values can overlap the other calls;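 further: luminescence divided by OD600 gain over 9 h not by final OD600 alone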
PHOSPHO1 inh: inhibitors of human PHOSPHO1 phosphatase; Q8TCT1; recombinant PHOSPHO1, absorbance phosphatase assay; inhibition, % at 13.3 µM; 290,000 compounds, 1.1% hits; AID 1565; in the data active means inhibition above about 60%
Target sequence (Q8TCT1 whole entry, looked up): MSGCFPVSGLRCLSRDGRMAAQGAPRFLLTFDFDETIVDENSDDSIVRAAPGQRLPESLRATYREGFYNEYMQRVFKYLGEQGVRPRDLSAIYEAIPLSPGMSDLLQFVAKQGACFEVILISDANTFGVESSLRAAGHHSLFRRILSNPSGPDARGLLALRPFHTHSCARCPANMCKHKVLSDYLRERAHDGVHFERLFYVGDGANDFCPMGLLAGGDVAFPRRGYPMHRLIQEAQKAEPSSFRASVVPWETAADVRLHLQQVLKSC
HSF1 activator: increases HSF-1 driven luciferase reporter signal; 300,000 compounds, 1.7% hits; activation, % at 9 µM; AID 504408; NIH3T3-HGL HSF-1 luciferase reporter, MG132, 8 h; 100% = twice DMSO control signal;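 active means mean replicate activation of at least 50% with a set share of replicates each reaching 50%; inconclusive means only one of those two conditions met; inactive means mean below 50% and too few replicates reaching it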
HSF1 inh: HSF1 inhibition. NIH3T3-HGL HSE-luciferase, MG132-induced, luminescence 8 h; active compounds read low. activity change, negative = inhibition, % at 7.5 µM (by protocol). 300,000 compounds, 0.77% hits;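 active means more than half of replicate wells show activity change below -50%, luminescence cut by over half; inconclusive means some wells, but at most half, below -50%; inactive means no replicate well below -50%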;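 further: luciferase reports HSF-1 transcriptional activity via heat shock element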
HCV core dimer: HCV core protein dimerization inhibition. 300,000 compounds, 0.33% hits. inhibition, % at 5 µM. TR-FRET GST/Flag-core106 dimerization, 1536-well;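 active means inhibition above the mean of all tested compounds plus 3 SD, set per screening campaign, cut at about 45% in these data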
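System – GST-tagged and Flag-tagged HCV core protein residues 1-106 · Repeats – one well for each compound · Technique – TR-FRET 671 and 617 nm emission · Doses – one concentration, 5 µM, in 0.5% DMSO · Times – 4 h, 22.5 °C incubation · Also added – Eu donor and XL665 acceptor anti-tag antibodies · Measure – percent inhibition of core106 dimerization signal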
Numbers stand for hits; - = inactive; ? = inconclusive; . = no result shown. Shown are actives, neighbours in structure and some others; about 6.8% of the full set was active somewhere.

SMILES	ALR inh	AI-2 QS modul	PHOSPHO1 inh	HSF1 activator	HSF1 inh	HCV core dimer
O=C(CCCN1C(=O)c2ccccc2C1=O)Nc1sc2c(c1C(=O)NCc1ccco1)CCC2	-	-	-	-	-	-
Cc1ccc(NC2CCCN(C(=O)c3c(C)noc3C)C2)cc1C (stereo unspecified)	95.4	-	-	-	-	-
Brc1ccc(CSc2nnc(-c3ccccn3)n2Cc2ccco2)cc1	-	-	-	145	-	-
Cn1nc(N)c2c(-c3ccccc3)c(C#N)c(N)nc21	-	-	-	-	-69	-
C=C(C)CNC(=S)Nc1sc2c(c1C(=O)OCC)CC(C)(C)OC2	.	-	-	-	-	-
O=C(/C=C\Nc1ccc2c(c1)OCO2)c1cccs1	96	-	-	-	-	-
Oc1cccc(/C=C/c2ccc3cccc(O)c3n2)c1	.	-	-	-	-	-
O=C(CSC1CCCCC1)N1CCN(c2ccccc2)CC1	98	-	-	-	-	-
O=C(NCc1ccccc1)c1sc(=S)n2c1[nH]c(=O)c1ccccc12	98.4	-	-	-	-	-
CC(C)OCCCNC(=S)Nc1ccc(S(N)(=O)=O)cc1	-	-	85.6	-	-	-
COc1ccc(/C=C2\S/C(=N/S(=O)(=O)c3cccs3)NC2=O)cc1	96.7	-	-	-	-	-
COc1ccccc1CN1CC(C(=O)N(C)Cc2ccc(C)o2)CCC1=O (stereo unspecified)	-	-	-	-	-	-
O=C(NC(=S)Nc1ccc(F)c(Cl)c1)C1CC1	-	-78	-	-	-	-
O=C(N/N=C/C(Br)=C/c1ccccc1)NC1CCCCC1	-	-	-	58	-	-
COCC[N+]1(C)CCCCC1	-	-	-	-	-	-
COc1ccc(C(=O)NC(=S)N2CCC(C)CC2)cc1	.	-	69	-	-	-
Cc1ccc(NC2c3ncccc3C(=O)N2Cc2cccs2)cc1C (stereo unspecified)	-	-	-	-	-	-
O=C(Nc1cccc2[nH]ncc12)NS(=O)(=O)c1ccccc1	97	-	-	-	-	-
O=c1cc(O)nc(SCc2ccc(Cl)cc2)[nH]1	98	-	-	-	-	-
O=C(Nc1ccc(S(=O)(=O)N2CCCC2)cc1)c1cc(F)c(F)cc1Cl	-	-	-	-	-	-
O=C(NCc1ccco1)Nc1cccc([N+](=O)[O-])c1	.	-	-	-	-	.
O=C(CSc1nnc(-c2ccccc2Br)o1)N1CCOCC1	.	-	-	-	-	-
CN1CC2=Cc3ccccc3OC23Oc2ccccc2C=C3C1	-	-	-	-	-	-
COC(=O)c1[nH]c2ccc(C)cc2c1NC(=O)Nc1ccccc1OC	97	-	-	-	-	-
O=C(Nc1c(C(=O)N2CCCCC2)cnn1-c1ccccc1)c1ccccc1F	-	-	-	-	-	.
SMILES	ALR inh	AI-2 QS modul	PHOSPHO1 inh	HSF1 activator	HSF1 inh	HCV core dimer
CCCCn1nc(NS(=O)(=O)c2cccc3nonc23)c2cc3cccc(C)c3nc21	98	-	-	-	-	-
Cc1ccc(NC(=O)N2CCc3ccccc3C2)c(C)c1	-	-	-	-	-	-
COc1ccccc1CNCc1cc(OC)c(OC)cc1OC	-	-	-	-	-	-
CC(=O)Nc1cccc(NC(=O)CSc2ncc(C(=O)Nc3ccccc3)c(=O)n2C)c1	.	-	.	206	-	-
COc1ccc(/C=N/n2c(-c3ccccc3)n[nH]c2=S)cc1	-	-	-	-	-	-
Cc1cccc(N2CC(C(=O)OCc3ccc([N+](=O)[O-])cc3)CC2=O)c1 (stereo unspecified)	-	-	60	-	-	-
COc1cc(CCCN2CCNC[C@@H]2Cc2ccc(O)cc2)cc(OC)c1OC	-	-	.	-	-55	-
Cc1cc(C)c(S(=O)(=O)N2CCN(C(=O)N(C)C)CC2)c(C)c1	-	-	-	-	-	-
O=C(O)/C(=C\c1ccc2ccccc2c1)c1cccc2ccccc12	-	-	.	-	-	-
Cn1ccc(C(=O)Nc2ccc(Br)cc2Br)n1	-	-	-	-	-	-
CS(=O)(=O)c1ccc(-c2sc3cc4c(cc3c2C(=O)NN2CCOCC2)OCO4)cc1	-	.	.	.	.	.
